Compound activity from PubChem BioAssay.
Sampled rows, rich in hits. Any-hit rate of the full collection: about 4.2%.
TAAR1 antagonist: human TAAR1 antagonists, primary screen, Fluo-8 calcium fluorescence, CHO RD-HGA16 cells; Trace amine-associated receptor 1 (Homo sapiens), Q96RJ0; antagonist; inhibition, % at 3 µM; hit rate 1.5% among 360,000;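 active = inhibition above a per-plate cutoff, the mean inhibition of test compounds on that plate plus 3 SD, cut at about 49% in these data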;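 note: 0% = DMSO plus EC80 beta-PEA response and 100% = DMSO alone without agonist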
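test system = CHO RD-HGA16 cells bearing hTAAR1 | replication = singlicate | controls = DMSO-only wells and EC80 β-PEA-stimulated wells | reagent = EC80 β-phenethylamine stimulus | read-out basis = percent inhibition of PEA-evoked calcium signal, max/basal emission ratio | schedule = seeding 17-24 h prior, 75-min 37 °C, 30-min RT dye loading | signal = kinetic Fluo-8 calcium fluorescence measurement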
CHO parental Ca: ATP-evoked calcium signal inhibitors, parental CHO, primary screen, counter-screen for OX1R antagonist project, cell-based, fluorescence, Fluo-8 calcium dye | hit rate 0.63% among 330,000 | AID 463079, 2010 | inhibition, % at 5.6 µM | parental CHO-K1, ATP-induced calcium, Fluo-8 fluorescence;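 active = inhibition above that plate's mean sample inhibition plus 3 SD, cut at about 26% in these data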;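 note: 0% = ATP-challenged DMSO wells and 100% = DMSO wells without ATP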
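test system = CHO parental line | reagent = ATP stimulus | measured by = intracellular calcium via Fluo-8 no-wash fluorescent dye | control set = ATP and no-ATP DMSO wells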
GalR3 antagonist: GalR3 antagonists in HEK293 cells, primary screen, cell-based, fluorescence readout; Galanin receptor type 3 (Homo sapiens), O60755; HEK293 GalR3-CNG cAMP membrane potential fluorescence; galR3 body fused to GalR1 C-terminus; hit rate 0.44% among 360,000; AID 651719, 2012; inhibition, % at 3 µM;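 active = inhibition above the screen-wide average plus 3 SD, cut at about 13% in these data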;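 note: forskolin and galanin both at EC90 stimulate the cells; cAMP rise reported by CNG channel membrane potential dye signal; 0% = forskolin plus galanin with DMSO and 100% = forskolin alone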
Target sequence (O60755 1-299 limits assumed): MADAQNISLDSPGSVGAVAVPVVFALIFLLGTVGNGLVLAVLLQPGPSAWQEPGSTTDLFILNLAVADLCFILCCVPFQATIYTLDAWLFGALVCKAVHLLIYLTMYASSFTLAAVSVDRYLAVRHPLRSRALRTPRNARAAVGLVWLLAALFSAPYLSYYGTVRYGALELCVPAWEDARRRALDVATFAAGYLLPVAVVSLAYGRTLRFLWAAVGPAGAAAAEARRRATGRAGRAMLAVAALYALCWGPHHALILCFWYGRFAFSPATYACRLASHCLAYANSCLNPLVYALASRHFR
TAAR1 ag: human TAAR1 agonists, primary screen, Fluo-8 calcium fluorescence, CHO RD-HGA16 cells; vehicle wells 0%, saturating PEA agonist 100%; activation, % at 3 µM; hit rate 0.99% among 360,000; AID 624467, 2012;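 active = activation above the mean activation of all test compounds in the run plus 3 SD, cut at about 38% in these data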
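test system = CHO RD-HGA16 cells carrying human TAAR1 plus Gα16 | schedule = 17-24 h seeding, 75 min 37 °C dye, 30 min RT | compound dosing = 3 µM single concentration | control set = DMSO and PEA EC100 | replicates = n 1 | signal = Fluo-8 fluorescence, 5 s baseline then 140 s kinetic read | measure = percent activation vs PEA EC100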
OX1R antag-1: antagonists of human orexin 1 receptor (OX1R) | Orexin/Hypocretin receptor type 1 (Homo sapiens), O43613 | hit rate 1.8% among 330,000 | inhibition, % at 6.6 µM | OX1R-expressing cells, FRET antagonist read-out | AID 485270, 2010; in the data active = inhibition mostly above about 38%, no sharp cut-off; inactive = mostly below about 40%;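 note: 0% = agonist challenge alone and 100% = reference antagonist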
OX1R antag-2: OX1R (HCRTR1) antagonists, primary screen, fluorescence, CHO/OX1R cells, Fluo-8 calcium, orexin A; inhibition, % at 5 µM; Fluo-8 calcium fluorescence; hit rate 0.43% among 330,000;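 active = inhibition above its plate's threshold, mean inhibition of all tested compounds on the plate plus 3 SD, cut at about 37% in these data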;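 note: 0% = orexin A challenge wells and 100% = SB-334867-A antagonist wells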
GalR3 antag conf: GalR3 antagonist hit confirmation, cell-based, fluorescence, triplicate. HEK293 GalR3 CNG cAMP biosensor, membrane potential fluorescence; galR3 fused to GalR1 carboxy tail; challenged with forskolin and galanin at EC90. shares compounds with GalR3 antagonist. hit rate 59% among 1,600. inhibition, % at 3 µM. AID 652245, 2013;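 active = inhibition above the primary screen's cutoff, the mean inhibition of all screened compounds plus 3 SD, cut at about 13% in these data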;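 note: 0% = forskolin plus galanin and 100% = forskolin alone with DMSO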
CNG parental: nonspecific cAMP agonists in parental HEK-CNG cells, counter-screen for GalR3 antagonist project, cell-based, fluorescence, high throughput | shares compounds with GalR3 antagonist | HEK293-CNG parental cells, cAMP membrane potential fluorescence; normalised: DMSO wells 0%, forskolin wells 100% | AID 652268, 2013 | activation, % at 3 µM | hit rate 10% among 1,600; in the data active = activation above about 1.3%
Starred values were filed as active, the others as inactive; nt = no result shown.

SMILES	TAAR1 antagonist	CHO parental Ca	GalR3 antagonist	TAAR1 ag	OX1R antag-1	OX1R antag-2	GalR3 antag conf	CNG parental
COc1cccc(C(=O)/C=C/c2ccc(OCC#N)c(OC)c2)c1	-10.6	-2.8	19.6*	12.7	13.2	-3.9	0.7	0.2
Cc1ccc2cccc(OCc3cccc([N+](=O)[O-])c3)c2n1	6.2	-29.1	-4.6	17.3	6.8	-27.2	nt	nt
Cc1ccsc1C1C(C#N)=C(N)Oc2n[nH]c(C)c21 (stereo not drawn)	-33.8	-9.7	29.6*	2.8	11.7	0.5	-0.6	0.0
CC(=O)Nc1ccc(NC(=O)c2csc([C@@H]3C[C@H](O)[C@@H](CO)O3)n2)cc1	7.1	nt	-6.3	1.1	nt	nt	nt	nt
CCOc1ccc(NC(=O)/C=C/c2ccc(OC)cc2)c([N+](=O)[O-])c1	6.8	0.5	1.0	4.2	22.0	-19.9	nt	nt
COCCNC(=O)C(=O)NCC1OCCN1S(=O)(=O)c1ccc(C)cc1 (stereo not drawn)	2.2	5.9	-1.2	-0.1	-2.3	5.7	nt	nt
COc1ccc(/C=N/Nc2nc(-c3ccc(Cl)cc3)cc(C(F)(F)F)n2)cc1OC	20.1	-38.9	-3.9	-1.2	13.7	-29.0	nt	nt
COc1ccc([N+](=O)[O-])cc1NC1C2CC3CC(C2)CC1C3 (stereo not drawn)	-13.0	-11.6	-4.6	8.8	2.4	-6.8	nt	nt
CNc1ccc(/C=C(\C#N)c2ccccn2)cc1[N+](=O)[O-]	-2.6	14.2	-2.7	0.8	41.3	7.4	nt	nt
Cc1nc2ccccc2c(-c2ccccc2)c1CC(=O)O	9.1	7.1	-2.7	0.2	11.3	-0.4	nt	nt
CCOc1ccc(CSC(=N)N)cc1	-5.0	5.0	-3.5	12.0	5.2	-1.4	nt	nt
Cn1c(=O)c2c(nc(NCCCN3CCOCC3)n2Cc2ccc(Cl)cc2)n(C)c1=O	-20.0	-8.9	13.6*	3.4	17.6	-30.4	14.6*	0.2
O=C1CSC(=S)N1c1cccc(Br)c1	12.4	0.3	-3.8	11.3	-2.7	-4.4	nt	nt
